# Calls of active or inactive are those of the source. The calls are words filed in the database; no cut-off is given here.
# Experiments:
# [1] = system: Rattus norvegicus; assay: Delta BP refers to oral hypotensive activity of compound which is evaluated at 4 hr and 24 hr in restrained, normotensive conscious rats at a dose of 50 mg/kg; format: functional, organism-based; parameters: dose 50 mg/kg
# Summary of the method: (§1)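 Female Sprague-Dawley rats, normotensive, restrained in a towel. Blood pressure was read directly via chronic indwelling aortic cannulas exteriorized at the nape, before and 4 and 24 h after an oral dose suspended in carboxymethylcellulose (10 mL/kg). Values from two animals were averaged at each time; a mean change of at least 5 mmHg was taken as significant (p < 0.05).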
# [2] = system: Rattus norvegicus; assay: Delta BP refers to oral hypotensive activity of compound which is evaluated at 4 hr and 24 hr in restrained, normotensive conscious rats at a dose of 50 mg/kg; -13/-19; format: functional; summary of the method: as §1
# [3] = system: Rattus norvegicus; assay: Delta BP refers to oral hypotensive activity of compound which is evaluated at 4 hr and 24 hr in restrained, normotensive conscious rats at a dose of 50 mg/kg; -16/-26; format: functional; summary of the method: as §1
# [4] = system: Rattus norvegicus; assay: Delta BP refers to oral hypotensive activity of compound which is evaluated at 4 hr and 24 hr in restrained, normotensive conscious rats at a dose of 50 mg/kg; -8/-10; format: functional; summary of the method: as §1
# [5] = system: Rattus norvegicus; assay: Delta BP refers to oral hypotensive activity of compound which is evaluated at 4 hr and 24 hr in restrained, normotensive conscious rats at a dose of 50 mg/kg; -10/-3; format: functional; summary of the method: as §1
# [6] = system: Rattus norvegicus; assay: Delta BP refers to oral hypotensive activity of compound which is evaluated at 4 hr and 24 hr in restrained, normotensive conscious rats at a dose of 50 mg/kg; -4/-10; format: functional; summary of the method: as §1
# [7] = system: Rattus norvegicus; assay: Delta BP refers to oral hypotensive activity of compound which is evaluated at 4 hr and 24 hr in restrained, normotensive conscious rats at a dose of 50 mg/kg; -16/-14; format: functional; summary of the method: as §1
# [8] = system: Rattus norvegicus; assay: Delta BP refers to oral hypotensive activity of compound which is evaluated at 4 hr and 24 hr in restrained, normotensive conscious rats at a dose of 50 mg/kg; -15/-3; format: functional; summary of the method: as §1
# [9] = system: Rattus norvegicus; assay: Delta BP refers to oral hypotensive activity of compound which is evaluated at 4 hr and 24 hr in restrained, normotensive conscious rats at a dose of 50 mg/kg; -18/-28; format: functional; summary of the method: as §1
# [10] = system: Rattus norvegicus; assay: Delta BP refers to oral hypotensive activity of compound which is evaluated at 4 hr and 24 hr in restrained, normotensive conscious rats at a dose of 15 mg/kg; -8/-10; format: functional; summary of the method: as §1
# [11] = system: Rattus norvegicus; assay: Delta BP refers to oral hypotensive activity of compound which is evaluated at 4 hr and 24 hr in restrained, normotensive conscious rats at a dose of 50 mg/kg; -20/-5; format: functional; summary of the method: as §1
# [12] = system: Rattus norvegicus; assay: Delta BP refers to oral hypotensive activity of compound which is evaluated at 4 hr and 24 hr in restrained, normotensive conscious rats at a dose of 50 mg/kg; -26/-21; format: functional; summary of the method: as §1
# [13] = system: Rattus norvegicus; assay: Delta BP refers to oral hypotensive activity of compound which is evaluated at 4 hr and 24 hr in restrained, normotensive conscious rats at a dose of 15 mg/kg; -24/-5; format: functional; summary of the method: as §1
# [14] = system: Rattus norvegicus; assay: Delta BP refers to oral hypotensive activity of compound which is evaluated at 4 hr and 24 hr in restrained, normotensive conscious rats at a dose of 50 mg/kg; -9/-10; format: functional; summary of the method: as §1
# [15] = system: Rattus norvegicus; assay: Delta BP refers to oral hypotensive activity of compound which is evaluated at 4 hr and 24 hr in restrained, normotensive conscious rats at a dose of 50 mg/kg; -8/-1; format: functional; summary of the method: as §1
# [16] = system: Rattus norvegicus; assay: Delta BP refers to oral hypotensive activity of compound which is evaluated at 4 hr and 24 hr in restrained, normotensive conscious rats at a dose of 50 mg/kg; -3/-1; format: functional; summary of the method: as §1
smiles,measurement,setting,value
COc1cc2c(cc1OC)C(C)(C)COC2CCN1CCN(c2ccccc2OC)CC1 (centres undefined),Delta blood pressure,[1],inactive
COc1cc2c(cc1OC)C(CN1CCN(c3ccc(Cl)cc3)CC1)OCC2 (centres undefined),Delta blood pressure,[2],-13 mmHg
COc1cc2c(cc1OC)C(CN1CCN(c3cccc(Cl)c3)CC1)OCC2 (centres undefined),Delta blood pressure,[1],inactive
COc1cc2c(cc1OC)C(C)(CCN1CCN(c3ccc(F)cc3)CC1)OCC2 (centres undefined),Delta blood pressure,[3],-16 mmHg
COc1cc2c(cc1OC)C(CCCN1CCN(c3ccccc3C)CC1)(c1ccc(F)cc1)OCC2 (centres undefined),Delta blood pressure,[1],inactive
COc1cc2c(cc1OC)C(C)(C)COC2CCN1CCN(c2ccccc2Cl)CC1 (centres undefined),Delta blood pressure,[1],inactive
COc1cc2c(cc1OC)C(C)(CCCN1CCN(c3cccc(C(F)(F)F)c3)CC1)OCC2 (centres undefined),Delta blood pressure,[1],inactive
COc1cc2c(cc1OC)C(C)(CCN1CCN(c3ccc(Cl)cc3)CC1)OCC2 (centres undefined),Delta blood pressure,[4],-8 mmHg
COc1cc2c(cc1OC)C(CCCN1CCN(c3ccccc3Cl)CC1)(c1ccc(F)cc1)OCC2 (centres undefined),Delta blood pressure,[1],inactive
COc1cc2c(cc1OC)C(CCN1CCN(c3ccc(Cl)cc3)CC1)OC(C)(C)C2 (centres undefined),Delta blood pressure,[1],inactive
COc1cc2c(cc1OC)C(CCN1CCN(c3ccccc3)CC1)OC(C)(C)C2 (centres undefined),Delta blood pressure,[1],inactive
COc1cc2c(cc1OC)C(C)(CCCN1CCN(c3ccc(F)cc3)CC1)OCC2 (centres undefined),Delta blood pressure,[5],-10 mmHg
COc1cc2c(cc1OC)C(C)(C)COC2CCN1CCN(c2cccc(Cl)c2)CC1 (centres undefined),Delta blood pressure,[6],-4 mmHg
COc1cc2c(cc1OC)C(C)(CCCN1CCN(c3cccc(Cl)c3)CC1)OCC2 (centres undefined),Delta blood pressure,[1],inactive
COc1cc2c(cc1OC)C(C)(C)COC2CCN1CCN(c2ccccc2)CC1 (centres undefined),Delta blood pressure,[7],-16 mmHg
COc1cc2c(cc1OC)C(CN1CCN(c3ccccc3OC)CC1)OCC2 (centres undefined),Delta blood pressure,[8],-15 mmHg
COc1cc2c(cc1OC)C(CCN1CCN(c3ccc(F)cc3)CC1)OC(C)(C)C2 (centres undefined),Delta blood pressure,[3],-16 mmHg
COc1cc2c(cc1OC)C(C)(CCN1CCN(c3ccccn3)CC1)OCC2 (centres undefined),Delta blood pressure,[1],inactive
COc1cc2c(cc1OC)C(C)(C)COC2CCN1CCN(c2ccccc2C)CC1 (centres undefined),Delta blood pressure,[9],-18 mmHg
same,Delta blood pressure,[10],-8 mmHg
COc1cc2c(cc1OC)C(CN1CCN(c3ccccc3)CC1)OCC2 (centres undefined),Delta blood pressure,[11],-20 mmHg
COc1cc2c(cc1OC)C(C)(CCCN1CCN(c3ccccc3C)CC1)OCC2 (centres undefined),Delta blood pressure,[12],-26 mmHg
same,Delta blood pressure,[13],-24 mmHg
COc1cc2c(cc1OC)C(CCCN1CCN(c3ccccc3OC)CC1)(c1ccc(F)cc1)OCC2 (centres undefined),Delta blood pressure,[1],inactive
COc1cc2c(cc1OC)C(C)(CCN1CCN(c3ccccc3OC)CC1)OCC2 (centres undefined),Delta blood pressure,[14],-9 mmHg
COc1cc2c(cc1OC)C(C)(CCCN1CCN(c3ccc(Cl)cc3)CC1)OCC2 (centres undefined),Delta blood pressure,[15],-8 mmHg
COc1cc2c(cc1OC)C(CCN1CCN(c3cccc(Cl)c3)CC1)OC(C)(C)C2 (centres undefined),Delta blood pressure,[1],inactive
COc1cc2c(cc1OC)C(CCCN1CCN(c3cccc(C(F)(F)F)c3)CC1)(c1ccc(F)cc1)OCC2 (centres undefined),Delta blood pressure,[1],inactive
COc1cc2c(cc1OC)C(C)(CCN1CCN(c3ccccc3Cl)CC1)OCC2 (centres undefined),Delta blood pressure,[16],-3 mmHg

# Reference: ChEMBL document CHEMBL1122179, “1-(alkylamino)isochromans: hypotensives with peripheral and central activities” (J Med Chem, 1982)
